From ChEMBL document CHEMBL1136635, “Modification of the N-terminus of peptidomimetic protein tyrosine phosphatase 1B (PTP1B) inhibitors: identification of analogues with cellular activity” (Bioorg Med Chem Lett, 2003)

Columns and labels:
[1] = biological target: Receptor-type tyrosine-protein phosphatase F (Homo sapiens) (UniProt P10586); assay: Inhibitory activity against phosphatase (LAR) at a concentration of 100 uM
Summary of the method: (§1)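 Purified recombinant human enzyme constructs; PTP1B is a C-terminally truncated soluble form, tested alongside LAR and SHP-2. Activity is read as the initial rate of p-nitrophenyl phosphate (pNPP) hydrolysis and reported as percent inhibition. PTP1B is tested at 100, 10 and 1 µM, or 10 and 1 µM in the salicylate series; LAR and SHP-2 at 100 µM.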

[2] = Uptake of 2-DOG (2-deoxyglucose) into L6 myocytes in the presence of half-maximal concentration of insulin at 100 uM; type: functional, Rattus norvegicus
Summary of the method: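 L6 myotubes are exposed to compound at 100 µM with 10 nM insulin, a dose eliciting about 50% of maximal uptake. The initial rate of 2-[3H]deoxyglucose uptake is measured, with L-[14C]glucose marking extracellular space, and normalized to recovered lysate protein. Net insulin-dependent transport with inhibitor is expressed as a percent of that without inhibitor.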

[3] = biological target: T1, Tyrosine-protein phosphatase non-receptor type 11 (Homo sapiens) (UniProt Q06124); assay: Inhibition of recombinant human phosphatase (SHP-2) at a concentration of 100 uM; summary of the method: as §1
T1 sequence (whole entry): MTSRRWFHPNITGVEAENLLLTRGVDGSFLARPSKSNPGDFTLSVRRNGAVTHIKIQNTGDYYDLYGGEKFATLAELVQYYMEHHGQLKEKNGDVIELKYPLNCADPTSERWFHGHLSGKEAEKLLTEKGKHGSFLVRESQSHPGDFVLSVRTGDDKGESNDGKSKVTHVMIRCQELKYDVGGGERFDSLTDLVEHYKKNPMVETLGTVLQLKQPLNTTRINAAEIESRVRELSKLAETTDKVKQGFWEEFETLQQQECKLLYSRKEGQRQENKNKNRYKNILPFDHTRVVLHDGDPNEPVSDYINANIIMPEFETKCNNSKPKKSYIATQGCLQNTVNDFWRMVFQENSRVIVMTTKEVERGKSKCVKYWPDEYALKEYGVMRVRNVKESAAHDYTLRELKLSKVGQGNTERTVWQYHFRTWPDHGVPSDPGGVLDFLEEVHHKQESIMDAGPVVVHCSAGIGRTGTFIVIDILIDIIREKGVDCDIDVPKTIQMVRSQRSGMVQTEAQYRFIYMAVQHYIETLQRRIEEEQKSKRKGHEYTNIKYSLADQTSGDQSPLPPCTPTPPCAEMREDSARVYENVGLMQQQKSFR

[4] = biological target: T2, Tyrosine-protein phosphatase non-receptor type 1 (Homo sapiens) (UniProt P18031); assay: Inhibitory activity against human protein tyrosine phosphatase 1B (PTP1B) at a concentration of 1 uM; summary of the method: as §1
T2 sequence (whole entry): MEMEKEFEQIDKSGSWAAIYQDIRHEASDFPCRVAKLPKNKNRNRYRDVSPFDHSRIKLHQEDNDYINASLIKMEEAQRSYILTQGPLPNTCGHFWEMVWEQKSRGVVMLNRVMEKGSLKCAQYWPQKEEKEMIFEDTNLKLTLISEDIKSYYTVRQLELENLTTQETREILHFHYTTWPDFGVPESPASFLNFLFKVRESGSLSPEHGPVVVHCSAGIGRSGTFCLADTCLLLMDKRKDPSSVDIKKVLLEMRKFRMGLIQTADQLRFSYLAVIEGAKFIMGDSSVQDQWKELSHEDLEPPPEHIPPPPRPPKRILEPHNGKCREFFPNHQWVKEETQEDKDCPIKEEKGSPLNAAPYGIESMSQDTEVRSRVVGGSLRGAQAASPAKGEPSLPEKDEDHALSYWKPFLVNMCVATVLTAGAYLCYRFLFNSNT

[5] = biological target: T2, Tyrosine-protein phosphatase non-receptor type 1 (Homo sapiens); assay: Inhibitory activity against human protein tyrosine phosphatase 1B (PTP1B) at a concentration of 100 uM; summary of the method: as §1
[6] = biological target: T2, Tyrosine-protein phosphatase non-receptor type 1 (Homo sapiens); assay: Inhibitory activity against human protein tyrosine phosphatase 1B (PTP1B) at a concentration of 10 uM; summary of the method: as §1

Chain of Receptor-type tyrosine-protein phosphatase F (Homo sapiens) (P10586 whole entry, the tested form may be a part): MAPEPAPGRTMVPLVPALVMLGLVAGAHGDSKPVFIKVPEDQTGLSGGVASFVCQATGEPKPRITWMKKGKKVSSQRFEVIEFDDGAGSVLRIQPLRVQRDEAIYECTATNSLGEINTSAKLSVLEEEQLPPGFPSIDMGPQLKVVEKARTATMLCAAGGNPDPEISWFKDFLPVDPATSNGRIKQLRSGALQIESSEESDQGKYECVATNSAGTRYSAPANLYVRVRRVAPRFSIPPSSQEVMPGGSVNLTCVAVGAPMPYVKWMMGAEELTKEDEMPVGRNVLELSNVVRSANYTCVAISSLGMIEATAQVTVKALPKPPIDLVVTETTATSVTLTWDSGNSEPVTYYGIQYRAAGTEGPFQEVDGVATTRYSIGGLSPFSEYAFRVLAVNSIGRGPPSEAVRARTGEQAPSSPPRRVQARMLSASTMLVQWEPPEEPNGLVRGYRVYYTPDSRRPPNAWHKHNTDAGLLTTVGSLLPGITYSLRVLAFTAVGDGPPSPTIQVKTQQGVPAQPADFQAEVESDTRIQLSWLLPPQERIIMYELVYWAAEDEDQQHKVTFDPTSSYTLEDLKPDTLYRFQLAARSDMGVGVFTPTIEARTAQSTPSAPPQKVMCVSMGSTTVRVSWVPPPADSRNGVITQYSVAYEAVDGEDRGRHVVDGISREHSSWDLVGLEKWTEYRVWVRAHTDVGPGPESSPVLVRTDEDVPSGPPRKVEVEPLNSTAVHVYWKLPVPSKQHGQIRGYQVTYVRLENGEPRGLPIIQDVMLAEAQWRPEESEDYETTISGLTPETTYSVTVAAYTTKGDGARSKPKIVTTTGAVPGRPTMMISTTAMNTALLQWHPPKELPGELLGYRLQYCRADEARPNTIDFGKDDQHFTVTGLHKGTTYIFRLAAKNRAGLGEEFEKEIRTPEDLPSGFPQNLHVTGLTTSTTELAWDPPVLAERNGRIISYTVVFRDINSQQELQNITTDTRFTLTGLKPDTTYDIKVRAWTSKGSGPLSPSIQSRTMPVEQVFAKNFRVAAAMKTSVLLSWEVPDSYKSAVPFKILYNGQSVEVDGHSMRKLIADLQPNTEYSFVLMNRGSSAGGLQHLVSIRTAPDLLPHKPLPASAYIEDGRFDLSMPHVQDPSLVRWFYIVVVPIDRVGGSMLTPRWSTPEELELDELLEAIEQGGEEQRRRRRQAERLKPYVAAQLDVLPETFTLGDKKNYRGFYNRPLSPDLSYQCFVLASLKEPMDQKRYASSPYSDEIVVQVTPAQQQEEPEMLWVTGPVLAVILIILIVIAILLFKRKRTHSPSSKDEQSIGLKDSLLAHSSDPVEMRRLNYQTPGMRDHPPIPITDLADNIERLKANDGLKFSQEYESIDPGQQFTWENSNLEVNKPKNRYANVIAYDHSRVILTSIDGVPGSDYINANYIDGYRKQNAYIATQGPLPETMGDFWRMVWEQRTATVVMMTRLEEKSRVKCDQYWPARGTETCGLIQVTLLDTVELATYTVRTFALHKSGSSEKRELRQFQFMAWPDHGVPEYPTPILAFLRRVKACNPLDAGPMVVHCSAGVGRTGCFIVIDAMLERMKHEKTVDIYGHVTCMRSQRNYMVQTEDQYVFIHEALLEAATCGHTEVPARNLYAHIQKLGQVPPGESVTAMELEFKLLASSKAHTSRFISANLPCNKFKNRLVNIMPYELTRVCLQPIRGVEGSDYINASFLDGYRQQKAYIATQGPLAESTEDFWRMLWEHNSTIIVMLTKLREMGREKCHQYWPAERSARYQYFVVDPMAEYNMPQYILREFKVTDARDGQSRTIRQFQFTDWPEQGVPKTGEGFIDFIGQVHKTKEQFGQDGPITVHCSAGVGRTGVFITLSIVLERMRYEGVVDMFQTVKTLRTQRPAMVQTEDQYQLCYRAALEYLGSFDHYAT

Row | inhibition [1] | inhibition [3] | inhibition [4] | inhibition [5] | inhibition [6] | Structure (SMILES) | Control Uptake [2]
1 | 8% | 0% | 5% | 80% | 25% | CCCCCNC(=O)[C@H](Cc1ccc(OC(C(=O)O)C(=O)O)cc1)NC(=O)[C@H](Cc1c(F)c(F)c(F)c(F)c1F)NC(=O)OC(C)(C)C | 100%
2 | 7% | 0% | 2% | 77% | 17% | CCCCCNC(=O)[C@H](Cc1ccc(OC(C(=O)O)C(=O)O)cc1)NC(=O)[C@H](CCc1ccccc1)NC(=O)OC(C)(C)C | 104%
3 | 0% | 17% | 40% |  | 85% | CCCCCNC(=O)[C@H](Cc1ccc(OCC(=O)O)c(C(=O)O)c1)NC(=O)[C@H](Cc1ccccc1)NC(=O)C[S+]([O-])c1nc[nH]n1 (some centres not stated) | 92%
4 | 0% | 4% | 5% | 82% | 25% | CCCCCNC(=O)[C@H](Cc1ccc(OC(C(=O)O)C(=O)O)cc1)NC(=O)[C@H](CCSC)NC(=O)OC(C)(C)C | 74%
5 | 4% | 0% | 1% | 88% | 18% | CCCCCNC(=O)[C@H](Cc1ccc(OC(C(=O)O)C(=O)O)cc1)NC(=O)[C@H](CC1CCCCC1)NC(=O)OC(C)(C)C | 93%
6 | 0% | 8% | 11% |  | 45% | CCCCCNC(=O)[C@H](Cc1ccc(OCC(=O)O)c(C(=O)O)c1)NC(=O)[C@H](CCO)NC(=O)OC(C)(C)C | 74%
7 | 7% | 34% | 46% |  | 88% | CCCCCNC(=O)[C@H](Cc1ccc(OCC(=O)O)c(C(=O)O)c1)NC(=O)[C@H](Cc1ccccc1)NC(=O)Cc1ccc(O)cc1 | 96%
8 | 0% | 19% | 19% |  | 75% | CCCCCNC(=O)[C@H](Cc1ccc(OCC(=O)O)c(C(=O)O)c1)NC(=O)[C@H](Cc1ccccc1)NC(=O)CCNC(=O)OC(C)(C)C | 88%
9 | 0% | 5% | 32% |  | 81% | CCCCCNC(=O)[C@H](Cc1ccc(OCC(=O)O)c(C(=O)O)c1)NC(=O)[C@H](Cc1ccc(O)cc1)NC(=O)OC(C)(C)C | 115%
10 | 4% | 5% | 8% |  | 43% | CCCCCNC(=O)[C@H](Cc1ccc(OCC(=O)O)c(C(=O)O)c1)NC(=O)[C@H](C)NC(=O)OC(C)(C)C | 76%
11 | 0% | 6% | 36% |  | 82% | CCCCCNC(=O)[C@H](Cc1ccc(OCC(=O)O)c(C(=O)O)c1)NC(=O)[C@H](Cc1ccccc1)NC(=O)CSc1nc[nH]n1 | 80%
12 | 0% | 5% | 24% |  | 71% | CCCCCNC(=O)[C@H](Cc1ccc(OCC(=O)O)c(C(=O)O)c1)NC(=O)[C@H](Cc1ccccc1)N1CCCC1=O | 95%
13 | 0% | 2% | 37% |  | 83% | CCCCCNC(=O)[C@H](Cc1ccc(OCC(=O)O)c(C(=O)O)c1)NC(=O)[C@H](Cc1ccccc1)NC(=O)CCOC | 89%
14 | 0% | 27% | 23% |  | 78% | CCCCCNC(=O)[C@H](Cc1ccc(OCC(=O)O)c(C(=O)O)c1)NC(=O)[C@H](Cc1ccccc1)NC(=O)CCCO | 108%
15 | 0% | 6% | 6% |  | 42% | CCCCCNC(=O)[C@H](Cc1ccc(OCC(=O)O)c(C(=O)O)c1)NC(=O)[C@H](CCOCOC)NC(=O)OC(C)(C)C | 113%

Further lines, the compound ahead of its results:

Row | Structure (SMILES) | inhibition [1] | inhibition [3] | inhibition [4] | inhibition [5] | inhibition [6] | Control Uptake [2]
16 | CCCCCNC(=O)[C@H](Cc1ccc(OCC(=O)O)c(C(=O)O)c1)NC(=O)[C@H](Cc1ccccc1)NC(=O)Cc1c[nH]c2ccccc12 | 0% | 38% | 47% |  | 88% | 73%
17 | CCCCCNC(=O)[C@H](Cc1ccc(OCC(=O)O)c(C(=O)O)c1)NC(=O)[C@H](CO)NC(=O)OC(C)(C)C | 1% | 4% | 11% |  | 41% | 84%
18 | CCCCCNC(=O)[C@H](Cc1ccc(OCC(=O)O)c(C(=O)O)c1)NC(=O)[C@H](Cc1ccccn1)NC(=O)OC(C)(C)C | 2% | 1% | 10% |  | 50% | 106%
19 | CCCCCNC(=O)[C@H](Cc1ccc(OC(C(=O)O)C(=O)O)cc1)NC(=O)[C@H](Cc1ccccc1)NS(C)(=O)=O | 0% | 8% | 9% | 86% | 40% | 93%
20 | CCCCCNC(=O)[C@H](Cc1ccc(OC(C(=O)O)C(=O)O)cc1)NC(=O)[C@H](Cc1ccccc1)NS(=O)(=O)Cc1ccccc1 | 6% | 10% | 4% | 62% | 16% | 98%
21 | CCCCCNC(=O)[C@H](Cc1ccc(OCC(=O)O)c(C(=O)O)c1)NC(=O)[C@H](Cc1ccccc1)NC(=O)Cc1cccc(O)c1 | 6% | 32% | 43% |  | 86% | 108%
22 | CCCCCNC(=O)[C@H](Cc1ccc(OCC(=O)O)c(C(=O)O)c1)NC(=O)[C@H](Cc1ccccc1)NC(=O)CCCc1ccccc1 | 0% | 17% | 19% |  | 70% | 73%
23 | CCCCCNC(=O)[C@H](Cc1ccc(OCC(=O)O)c(C(=O)O)c1)NC(=O)[C@H](Cc1ccccc1)NC(=O)Cc1ccccc1 | 0% | 18% | 45% |  | 87% | 73%
24 | CCCCCNC(=O)[C@H](Cc1ccc(OCC(=O)O)c(C(=O)O)c1)NC(=O)[C@H](Cc1ccccc1)NC(=O)OC(C)(C)C | 0% |  |  |  |  | 108%
25 | CCCCCNC(=O)[C@H](Cc1ccc(OCC(=O)O)c(C(=O)O)c1)NC(=O)[C@H](Cc1ccccc1)NC(C)=O | 0% | 13% | 28% |  | 77% | 95%
26 | CCCCCNC(=O)[C@H](Cc1ccc(OCC(=O)O)c(C(=O)O)c1)NC(=O)[C@H](Cc1ccccc1)NC(=O)CCNS(C)(=O)=O | 10% | 25% | 15% |  | 73% | 81%
27 | CCCCCNC(=O)[C@H](Cc1ccc(OCC(=O)O)c(C(=O)O)c1)NC(=O)[C@H](Cc1ccccc1)NC(=O)Cc1ccc(C)cc1 | 6% | 20% | 39% |  | 85% | 77%
28 | CCCCCNC(=O)[C@H](Cc1ccc(OCC(=O)O)c(C(=O)O)c1)NC(=O)[C@H](Cc1ccccc1)NC(=O)CSc1c[nH]nn1 | 0% | 5% | 49% |  | 88% | 86%
29 | CCCCCNC(=O)[C@H](Cc1ccc(OCC(=O)O)c(C(=O)O)c1)NC(=O)[C@H](COCOC)NC(=O)OC(C)(C)C | 2% |  | 16% |  | 51% | 70%
